# Assay results reported in paper PMC11974842 (bioRxiv, 2025).
# Columns and labels:
# HsCia2a = experiment: Affinity copurification of HsCia1 with HsCia2a; format: binding, Homo sapiens; conditions: strep-tagged HsCia1 bait, HsCia2a prey
# Summary of the method: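 Recombinant human Cia1, wild-type or R65A variant, carries the strep tag as bait. Human Cia2a is the prey. Copurified proteins are compared between the two bait forms. Uncropped gels, including input samples and controls, accompany the analysis.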
# [1] = Melting temperature by Thermofluor; format: physicochemical, Homo sapiens; conditions: R65W vs WT HsCia1
# Cia1 = conditions: via C-terminal tryptophan; ref [26]; cited from earlier work
# CtCia1-Cia2 = experiment: Affinity copurification of ScMet18 with CtCia1-Cia2; format: binding, Chaetomium thermophilum
molecule,measurement,setting,value
Hs R65WCia1: human Cia1 pathogenic variant implicated in a fatal neuromuscular disorder,interaction with HsCia2a,HsCia2a,strongly disrupted
same,thermostability of HsCia1,[1],without impacting Cia1’s thermostability
same,thermostability of HsCia1,[1]; listed as R65W HsCia1,did not affect the stability of HsCia1 in vitro
Viperin: CIA client,binding to Cia1,Cia1,binds Cia1 via Viperin’s C-terminal tryptophan
"ScMet18: S. cerevisiae Met18 with N-terminal His6-SUMO tag (protein, left off: His6, N-terminal, state not stated | SUMO, N-terminal, state not stated) MTPDELNSAVVTFMANLNIDDSKANETASTVTDSIVHRSIKLLEVVVALKDYFLSENEVERKKALTCLTTILAKTPKDHLSKNECSVIFQFYQSKLDDQALAKEVLEGFAALAPMKYVSINEIAQLLRLLLDNYQQGQHLASTRLWPFKILRKIFDRFFVNGSSTEQVKRINDLFIETFLHVANGEKDPRNLLLSFALNKSITSSLQNVENFKEDLFDVLFCYFPITFKPPKHDPYKISNQDLKTALRSAITATPLFAEDAYSNLLDKLTASSPVVKNDTLLTLLECVRKFGGSSILENWTLLWNALKFEIMQNSEGNENTLLNPYNKDQQSDDVGQYTNYDACLKIINLMALQLYNFDKVSFEKFFTHVLDELKPNFKYEKDLKQTCQILSAIGSGNVEIFNKVISSTFPLFLINTSEVAKLKLLIMNFSFFVDSYIDLFGRTSKESLGTPVPNNKMAEYKDEIIMILSMALTRSSKAEVTIRTLSVIQFTKMIKMKGFLTPEEVSLIIQYFTEEILTDNNKNIYYACLEGLKTISEIYEDLVFEISLKKLLDLLPDCFEEKIRVNDEENIHIETILKIILDFTTSRHILVKESITFLATKLNRVAKISKSREYCFLLISTIYSLFNNNNQNENVLNEEDALALKNAIEPKLFEIITQESAIVSDNYNLTLLSNVLFFTNLKIPQAAHQEELDRYNELFISEGKIRILDTPNVLAISYAKILSALNKNCQFPQKFTVLFGTVQLLKKHAPRMTETEKLGYLELLLVLSNKFVSEKDVIGLFDWKDLSVINLEVMVWLTKGLIMQNSLESSEIAKKFIDLLSNEEIGSLVSKLFEVFVMDISSLKKFKGISWNNNVKILYKQKFFGDIFQTLVSNYKNTVDMTIKCNYLTALSLVLKHTPSQSVGPFINDLFPLLLQALDMPDPEVRVSALETLKDTTDKHHTLITEHVSTIVPLLLSLSLPHKYNSVSVRLIALQLLEMITTVVPLNYCLSYQDDVLSALIPVLSDKKRIIRKQCVDTRQVYYELGQIPFE",binding to CtCia1-Cia2,CtCia1-Cia2,can bind to CtCia1-Cia2
